Laboratory results reported in article PMC3668529 (FEBS Open Bio, 2013).
Like-named read-outs stand apart in the source and are kept apart here. Blank lines part the entries; values can stand above or below the molecule they belong to.

Experiments:
[1] = molecular target: T1, rCPT-2 (Rattus norvegicus, UniProt P18886); test: rCPT-2 activity assay, spectrophotometric with DTNB; type: biochemical; conditions: diluted lysate, 30 °C, reverse reaction, no additional β-OG
T1 sequence (P18886 26-658): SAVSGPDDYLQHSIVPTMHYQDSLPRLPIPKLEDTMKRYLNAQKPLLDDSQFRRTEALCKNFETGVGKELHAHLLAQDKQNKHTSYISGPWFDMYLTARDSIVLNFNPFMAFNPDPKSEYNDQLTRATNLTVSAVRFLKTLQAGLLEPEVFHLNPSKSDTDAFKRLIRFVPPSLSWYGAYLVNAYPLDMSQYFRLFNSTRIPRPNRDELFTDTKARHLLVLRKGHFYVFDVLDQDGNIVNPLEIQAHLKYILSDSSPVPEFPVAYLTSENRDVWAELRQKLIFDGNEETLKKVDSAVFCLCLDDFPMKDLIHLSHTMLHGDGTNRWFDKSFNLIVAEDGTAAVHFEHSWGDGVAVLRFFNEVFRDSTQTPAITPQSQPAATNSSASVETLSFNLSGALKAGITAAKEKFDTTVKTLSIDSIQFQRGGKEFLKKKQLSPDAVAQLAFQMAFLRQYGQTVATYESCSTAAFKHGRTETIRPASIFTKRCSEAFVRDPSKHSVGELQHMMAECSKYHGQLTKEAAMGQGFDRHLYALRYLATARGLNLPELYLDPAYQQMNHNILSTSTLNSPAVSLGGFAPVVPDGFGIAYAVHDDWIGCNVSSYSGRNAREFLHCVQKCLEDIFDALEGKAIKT
Method in brief: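 The reverse reaction was run at 30 °C with crude Pichia pastoris lysate (30 nM enzyme) in 25 mM Tris–HCl pH 7.4, 120 mM KCl and 1 mM EDTA, without added β-OG. Substrates were 500 μM carnitine and 80 μM palmitoyl-CoA. Released CoA-SH was detected with DTNB by absorbance at 410 nm (ε 13,600 M−1 cm−1). Inhibitors were titrated from 10 mM DMSO stocks.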

[2] = molecular target: T1, rCPT-2; test: Binding site by X-ray crystallography and manual docking; conditions: crystal structures and docking models
Method in brief: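 Crystals were cryo-protected or oil-exchanged, flash frozen, and data collected at 100 K. Ligands were placed by manual modelling into the structure, then energy-minimised with protein atoms constrained.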

[3] = molecular target: T1, rCPT-2; test: Differential scanning calorimetry; type: binding
Method in brief: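 Thermal unfolding was run by DSC at a scan rate of 30 °C/h. The reference cell held buffer, with a buffer–buffer blank as baseline. Transition midpoints were read from the curves.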

[4] = ITC demicellization of β-OG with and without co-dissolved inhibitor; type: physicochemical; conditions: for CMC / TΔSmic0 / ΔGmic0 / ΔHmic0: absence of rCPT-2
Method in brief: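 Syringe held 300 mM β-OG with 1% or 7.5% (v/v) DMSO, with or without 0.75 mM inhibitor, in 25 mM Tris/HCl pH 8, 150 mM NaCl, 2 mM TCEP, degassed 10 min. Injected stepwise into buffer. Initial constant heats gave ΔHdemic0 (ΔHmic0 of opposite sign). Curves simulated with a cooperative association model. CMC taken as midpoint, ΔGmic0 = RT lnCMC, ΔCp0 from linear fits of ΔHmic0 versus temperature.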

[5] = molecular target: T1, rCPT-2; test: Isothermal titration calorimetry; type: binding
Method in brief: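 Inhibitor (100–300 μM, from 10 mM DMSO stock, in identical buffer) was injected in 10 μL steps. ΔH0, K and n came from a 1:1 fit, with ΔG0 and ΔS0 calculated. ΔCp0 came from runs at several temperatures. Proton transfer was tested with HEPES, Bicine or Tris buffers at pH 8 and 10 °C, fitting ΔHobs against buffer ionization enthalpy by linear regression.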

[6] = molecular target: T1, rCPT-2; conditions: octanoyl-CoA as substrate, competitive; cited from earlier work
[7] = cited from earlier work

Molecule: CCCCCCCCCCCCCCNC(=O)N[C@H](CC(=O)[O-])C[N+](C)(C)C [Inhibitor 4, reference compound]
IC50 [1]: 0.38 µM | rCPT-2 (binding site) [2]: Acylcarnitine site | midpoint of the thermal unfolding transition of rCPT-2 ([3]; 14 μM rCPT-2, 100 μM inhibitor): 49.8 °C | total unfolding enthalpy of rCPT-2 ([3]; interval 30–55 °C, protein in excess of inhibitor): 1270 kcal/mol | stability increase of rCPT-2 ([3]; with versus without inhibitor): ~3 °C | effect on the CMC of β-OG ([4]; 7.5% (v/v) DMSO, compared to β-OG alone): slightly increase | CMC ([4]; 14 °C): 35.1 mM | TΔSmic0 ([4]; 14 °C): 3.26 kcal/mol | ΔGmic0 ([4]; 14 °C): -1.90 kcal/mol | CMC ([4]; 25 °C): 31.3 mM | TΔSmic0 ([4]; 25 °C): 2.92 kcal/mol | ΔGmic0 ([4]; 25 °C): -2.04 kcal/mol | ΔHmic0 ([4]; 25 °C): 0.88 kcal/mol | CMC ([4]; 30 °C): 31.0 mM | TΔSmic0 ([4]; 30 °C): 2.66 kcal/mol | ΔGmic0 ([4]; 30 °C): -2.08 kcal/mol | ΔHmic0 ([4]; 30 °C): 0.57 kcal/mol | CMC ([4]; 45 °C): 31.0 mM | TΔSmic0 ([4]; 45 °C): 1.74 kcal/mol | ΔGmic0 ([4]; 45 °C): -2.19 kcal/mol | ΔHmic0 ([4]; 45 °C): -0.45 kcal/mol | Kd ([5]; ITC, 10 °C, 25 mM Tris/HCl pH 8, 1% β-OG, 1% DMSO): 10.5 ± 3.3 µM | TΔS^0 ([5]; ITC, 10 °C, Tris/HCl pH 8): -3.3 ± 0.5 kcal/mol | ΔG^0 ([5]; ITC, 10 °C, Tris/HCl pH 8): -6.5 ± 0.3 kcal/mol | ΔH^0 ([5]; ITC, 10 °C, Tris/HCl pH 8): -9.8 ± 0.7 kcal/mol | Kd ([5]; ITC, 37 °C, Tris/HCl pH 8): 20 µM | TΔS^0 ([5]; ITC, 37 °C, Tris/HCl pH 8): -3.7 kcal/mol | ΔG^0 ([5]; ITC, 37 °C, Tris/HCl pH 8): -5.9 kcal/mol | ΔH^0 ([5]; ITC, 37 °C, Tris/HCl pH 8): -9.5 kcal/mol | sign of the reaction enthalpy ([5]; Tris/HCl pH 8): exothermic | molar heat capacity change ΔCp0 of binding ([5]; Tris/HCl pH 8, temperature dependence of ΔH^0): 11 cal/mol K | Kd ([5]; read-out: dissociation constants determined by ITC): 20 µM

CMC ([4]; 14 °C): 32.8 mM | TΔSmic0 ([4]; 14 °C): 3.27 kcal/mol | ΔGmic0 ([4]; 14 °C): -1.94 kcal/mol | ΔHmic0 ([4]; 14 °C): 1.33 kcal/mol | CMC ([4]; 30 °C): 27.8 mM | TΔSmic0 ([4]; 30 °C): 2.75 kcal/mol | ΔGmic0 ([4]; 30 °C): -2.15 kcal/mol | ΔHmic0 ([4]; 30 °C): 0.60 kcal/mol | CMC ([4]; 37 °C): 28.6 mM | TΔSmic0 ([4]; 37 °C): 2.34 kcal/mol | ΔGmic0 ([4]; 37 °C): -2.18 kcal/mol | ΔHmic0 ([4]; 37 °C): 0.16 kcal/mol | ΔHmic0 ([4]; 45 °C): -0.54 kcal/mol | molar heat capacity change of micelle formation ΔCp0 ([4]; slopes of ΔHmic0 versus temperature, with and without inhibitors): −60 to −90 cal/mol K
Molecule: CCCCCCCCO[C@@H]1O[C@H](CO)[C@@H](O)[C@H](O)[C@H]1O [β-OG, β-octyl glucoside]
Ki [6]: 15000 µM

Molecule: cinnamycin
binding constants of the PE–cinnamycin complex, times smaller in the β-OG environment [7]: 10–100 times | free energy of binding ΔG^0, less negative in β-OG micelles than in the aqueous phase [7]: 1 to 2.5 kcal/mol
